Among the data in ChEMBL document CHEMBL5321284, “Discovery of a First-in-Class Degrader for the Lipid Kinase PIKfyve” (J Med Chem, 2023) are Activity, inhibition and IC50 values, retold here.

Experiment [1] addresses T1, von Hippel-Lindau disease tumor suppressor/1-phosphatidylinositol 3-phosphate 5-kinase (Homo sapiens) (UniProt Q9Y2I7+P40337). The experiment in a line: PROTAC activity at VHL/PIKfyve in human VCaP cells assessed as induction of PIKfyve degradation at 1 uM incubated for 24 hrs by immunoblot analysis. Format: cell-based. In a few lines:
(§1)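 VCaP cells treated 24 h at 0.1 or 1.0 µM; percent PIKfyve degradation determined by immunoblotting.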
On the technique in general: A western blot detects proteins with antibodies after separation by electrophoresis.

Experiment [2] concerns the target T1, von Hippel-Lindau disease tumor suppressor/1-phosphatidylinositol 3-phosphate 5-kinase (Homo sapiens). The experiment in a line: PROTAC activity at VHL/PIKfyve in human VCaP cells assessed as induction of PIKfyve degradation at 0.1 uM incubated for 24 hrs by immunoblot analysis. Format: cell-based. In a few lines:
as §1

Experiment [3] has as its system VCaP. The experiment can be described thus: Inhibition of autophagy in human VCaP cells assessed as increase in LC3A/B expression at 100 to 300 nM incubated for 4 hrs followed by culturing in compound-free medium for 72 hrs by immunoblot analysis. In kind it is functional, cell-based. The conditions noted are these: dose 100-300 nM. In outline: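 VCaP cells treated 4 h, compounds removed, cultured 72 h in compound-free medium; whole cell lysates immunoblotted for PIKfyve, LC3A/B and GAPDH (RIPA lysis, 4–12% Bis-Tris gels, PVDF, ECL).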

Experiment [4] relates to VCaP. The experiment in a line: Antiproliferative activity against human VCaP cells assessed as inhibition of cell proliferation incubated for 24 hrs followed by culturing in compound-free medium for 2 weeks by crystal violet staining based analysis. Format: functional. In a few lines: (§2)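 VCaP cells exposed either 24 h then washed and chased 2 weeks in compound-free medium, or continuously for 2 weeks; long-term viability visualized by crystal violet staining; IC50 calculated for each condition.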

The subject of experiment [5] is DU-145. The experiment in a line: Induction of massive cytoplasmic vacuolization in human RFP-labeled DU-145 cells incubated for 24 hrs. In kind it is functional, cell-based. To be noted: dose 100-3000 nM. In a few lines: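 RFP-labeled DU145 cells treated 24 h (300 nM shown); vacuole area per cell quantified from images.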
The test system of experiment [6] is VCaP. The experiment in a line: Antiproliferative activity against human VCaP cells assessed as inhibition of cell proliferation incubated for 2 weeks by crystal violet staining based analysis. In kind it is functional. To be noted: 336 h. In outline: as §2
The subject of experiment [7] is DU-145. The experiment in a line: Induction of massive cytoplasmic vacuolization in human RFP-labeled DU-145 cells at 300 nM incubated for 4 hrs. Format: functional, cell-based.
Experiment [8] deals with VCaP. The experiment in a line: Antiproliferative activity against human VCaP cells assessed as inhibition of cell proliferation incubated for 4 hrs followed by culturing in compound-free medium for 2 weeks by crystal violet staining based analysis. Format: functional. In outline: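 VCaP cells treated 4 h, compound removed, then cultured 2 weeks in drug-free medium; long-term viability by crystal violet staining.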

Experiment [9] deals with T1, von Hippel-Lindau disease tumor suppressor/1-phosphatidylinositol 3-phosphate 5-kinase (Homo sapiens). The experiment in a line: PROTAC activity at VHL/PIKfyve in human VCaP cells assessed as induction of PIKfyve degradation at 100 to 300 nM incubated for 4 hrs followed by culturing in compound-free medium for 72 hrs by immunoblot analysis. In kind it is cell-based. To be noted: dose 100-300 nM.

Molecules are shown by their SMILES. Active and inactive are the calls of the source. The calls are words filed in the database; no cut-off is given here.

T1 sequence (P40337 whole entry partner): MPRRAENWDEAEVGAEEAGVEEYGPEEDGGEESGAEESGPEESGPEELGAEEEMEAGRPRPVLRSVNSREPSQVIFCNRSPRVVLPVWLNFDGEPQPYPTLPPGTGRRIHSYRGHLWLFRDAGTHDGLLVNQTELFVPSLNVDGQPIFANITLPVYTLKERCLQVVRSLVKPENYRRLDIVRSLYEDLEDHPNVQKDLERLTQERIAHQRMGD
T1 sequence (Q9Y2I7 2-2098 limits assumed): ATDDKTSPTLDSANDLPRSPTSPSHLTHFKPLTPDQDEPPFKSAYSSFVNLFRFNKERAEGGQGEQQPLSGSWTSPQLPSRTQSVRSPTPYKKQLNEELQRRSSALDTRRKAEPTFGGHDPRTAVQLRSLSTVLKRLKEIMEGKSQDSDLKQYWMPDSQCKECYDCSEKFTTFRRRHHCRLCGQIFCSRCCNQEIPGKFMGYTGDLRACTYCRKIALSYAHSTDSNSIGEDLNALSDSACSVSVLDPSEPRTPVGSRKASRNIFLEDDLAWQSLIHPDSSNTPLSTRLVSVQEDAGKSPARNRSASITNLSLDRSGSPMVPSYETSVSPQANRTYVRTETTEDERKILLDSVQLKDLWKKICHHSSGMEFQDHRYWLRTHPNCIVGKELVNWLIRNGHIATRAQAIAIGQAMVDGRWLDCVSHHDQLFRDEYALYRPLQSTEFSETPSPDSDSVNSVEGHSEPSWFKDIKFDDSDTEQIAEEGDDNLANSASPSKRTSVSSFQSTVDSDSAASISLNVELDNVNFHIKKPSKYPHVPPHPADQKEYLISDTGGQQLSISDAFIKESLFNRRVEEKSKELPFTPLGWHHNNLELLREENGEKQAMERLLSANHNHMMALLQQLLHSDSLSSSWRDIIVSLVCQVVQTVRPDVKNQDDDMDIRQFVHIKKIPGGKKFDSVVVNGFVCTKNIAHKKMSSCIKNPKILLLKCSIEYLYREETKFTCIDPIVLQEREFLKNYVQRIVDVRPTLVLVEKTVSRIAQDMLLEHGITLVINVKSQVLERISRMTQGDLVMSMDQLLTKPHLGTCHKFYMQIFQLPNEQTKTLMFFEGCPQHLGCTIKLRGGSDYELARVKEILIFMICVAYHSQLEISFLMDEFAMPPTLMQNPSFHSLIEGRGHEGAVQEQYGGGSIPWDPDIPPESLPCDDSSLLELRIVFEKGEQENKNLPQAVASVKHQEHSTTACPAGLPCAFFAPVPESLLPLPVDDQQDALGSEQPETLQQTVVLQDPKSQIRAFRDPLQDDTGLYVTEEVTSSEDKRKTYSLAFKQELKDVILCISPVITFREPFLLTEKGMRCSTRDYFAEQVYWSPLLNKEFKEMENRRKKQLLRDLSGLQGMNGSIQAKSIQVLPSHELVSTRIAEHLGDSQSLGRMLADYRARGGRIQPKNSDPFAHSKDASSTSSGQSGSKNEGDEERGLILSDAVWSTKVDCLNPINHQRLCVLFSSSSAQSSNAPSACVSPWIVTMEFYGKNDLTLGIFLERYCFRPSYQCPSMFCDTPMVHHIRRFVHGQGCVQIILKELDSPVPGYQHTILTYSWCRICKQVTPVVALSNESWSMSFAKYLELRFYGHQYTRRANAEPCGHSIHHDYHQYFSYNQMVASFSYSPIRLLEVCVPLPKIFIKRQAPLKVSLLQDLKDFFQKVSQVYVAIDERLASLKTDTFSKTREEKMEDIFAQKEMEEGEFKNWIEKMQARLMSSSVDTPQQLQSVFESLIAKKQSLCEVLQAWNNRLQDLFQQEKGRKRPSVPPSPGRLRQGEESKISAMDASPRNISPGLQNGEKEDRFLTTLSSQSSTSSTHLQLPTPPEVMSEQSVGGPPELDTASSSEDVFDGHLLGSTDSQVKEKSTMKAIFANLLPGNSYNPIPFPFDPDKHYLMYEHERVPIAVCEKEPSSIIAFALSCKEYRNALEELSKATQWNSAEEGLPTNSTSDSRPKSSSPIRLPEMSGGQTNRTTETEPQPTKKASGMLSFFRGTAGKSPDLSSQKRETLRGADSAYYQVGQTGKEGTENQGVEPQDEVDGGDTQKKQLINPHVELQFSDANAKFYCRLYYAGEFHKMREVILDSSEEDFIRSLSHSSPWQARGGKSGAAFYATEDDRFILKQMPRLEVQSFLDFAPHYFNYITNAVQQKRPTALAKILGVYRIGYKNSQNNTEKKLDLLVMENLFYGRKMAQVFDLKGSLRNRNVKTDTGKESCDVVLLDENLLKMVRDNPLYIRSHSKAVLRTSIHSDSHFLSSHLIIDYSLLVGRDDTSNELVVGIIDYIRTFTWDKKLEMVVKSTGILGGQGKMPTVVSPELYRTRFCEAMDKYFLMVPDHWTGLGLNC

With `Cc1cccc(/C=N/Nc2cc(N3CCOCC3)nc(OCCc3ccc(NC(=O)CCCCCC(=O)N[C@H](C(=O)N4C[C@H](O)C[C@H]4C(=O)NCc4ccc(-c5scnc5C)cc4)C(C)(C)C)cc3)n2)c1`, the Activity in [1] turned out to be 75%; in experiment [2], 90%.

In the case of `Cc1cccc(/C=N/Nc2cc(N3CCOCC3)nc(OCCNC(=O)CCCCCCCC(=O)N[C@H](C(=O)N3C[C@H](O)C[C@H]3C(=O)NCc3ccc(-c4scnc4C)cc3)C(C)(C)C)n2)c1`, the Activity in experiment [1] worked out at 17%; in experiment [2], 30%.

In the case of `Cc1cccc(/C=N/Nc2cc(N3CCOCC3)nc(OCCNC(=O)CC(=O)N[C@H](C(=O)N3C[C@H](O)C[C@H]3C(=O)NCc3ccc(-c4scnc4C)cc3)C(C)(C)C)n2)c1`, the Activity in [1] and in experiment [2] was 0% throughout.

On to `Cc1cccc(/C=N/Nc2cc(N3CCOCC3)nc(OCCc3ccc(NC(=O)CCCCCCCCC(=O)N[C@H](C(=O)N4C[C@H](O)C[C@H]4C(=O)NCc4ccc(-c5scnc5C)cc4)C(C)(C)C)cc3)n2)c1`, for which the values for the Activity in experiment [1] and in experiment [2] were 45% and 81%, respectively.

With `Cc1cccc(/C=N/Nc2cc(N3CCOCC3)nc(OCCc3ccc(NC(=O)CCCCCCCCCC(=O)N[C@H](C(=O)N4C[C@H](O)C[C@H]4C(=O)NCc4ccc(-c5scnc5C)cc4)C(C)(C)C)cc3)n2)c1`, the figures for the Activity in experiment [1] and in experiment [2] were 41% and 64%, respectively.

As for `Cc1cccc(/C=N/Nc2cc(N3CCOCC3)nc(OCCc3ccc(NC(=O)CCCCC(=O)N[C@H](C(=O)N4C[C@H](O)C[C@H]4C(=O)N[C@@H](C)c4ccc(-c5scnc5C)cc4)C(C)(C)C)cc3)n2)c1`, the Activity stood at 44% in experiment [1] and 47% in experiment [2].

Consider `Cc1cccc(/C=N/Nc2cc(N3CCOCC3)nc(OCCNC(=O)CCCCC(=O)N[C@H](C(=O)N3C[C@H](O)C[C@H]3C(=O)NCc3ccc(-c4scnc4C)cc3)C(C)(C)C)n2)c1`, for which the Activity in experiment [1] was 10%; in experiment [2], 0%.

As for `Cc1cccc(/C=N/Nc2cc(N3CCOCC3)nc(OCCNC(=O)CCCCCCCCCCC(=O)N[C@H](C(=O)N3C[C@H](O)C[C@H]3C(=O)NCc3ccc(-c4scnc4C)cc3)C(C)(C)C)n2)c1`, the Activity in experiment [1] was 21%; in [2], 67%.

For `Cc1cccc(/C=N/Nc2cc(N3CCOCC3)nc(OCCc3ccc(NC(=O)CCCC(=O)N[C@H](C(=O)N4C[C@H](O)C[C@H]4C(=O)NCc4ccc(-c5scnc5C)cc4)C(C)(C)C)cc3)n2)c1`, the Activity in experiment [1] and in experiment [2] was 0% in each case.

A word on the IC50: it is the concentration needed to halve the response being measured. Take `Cc1cccc(/C=N/Nc2cc(N3CCOCC3)nc(OCCc3ccccn3)n2)c1` [APILIMOD]: the inhibition result in [3] is “inactive”. For the same molecule, the values for the concentration for half-maximal inhibition (IC50) in experiment [4] and in experiment [6] were 1190 nM and 254 nM, respectively. Further, the Activity result in experiment [5] is “Dose-Dependent Effect”. The outcome in [7] was Active.

On to `Cc1cccc(/C=N/Nc2cc(N3CCOCC3)nc(OCCNC(=O)CCCCCCCCC(=O)N[C@H](C(=O)N3C[C@H](O)C[C@H]3C(=O)NCc3ccc(-c4scnc4C)cc3)C(C)(C)C)n2)c1`, for which the Activity in experiment [1] was found to be 31%; in experiment [2] it was 32%.

On to `Cc1cccc(/C=N/Nc2cc(N3CCOCC3)nc(OCCNC(=O)CCC(=O)N[C@H](C(=O)N3C[C@H](O)C[C@H]3C(=O)NCc3ccc(-c4scnc4C)cc3)C(C)(C)C)n2)c1`, for which the Activity in [1] and in experiment [2] was 0% each time.

Turning to `Cc1cccc(/C=N/Nc2cc(N3CCOCC3)nc(OCCc3ccc(NC(=O)CC(=O)N[C@H](C(=O)N4C[C@H](O)C[C@H]4C(=O)NCc4ccc(-c5scnc5C)cc4)C(C)(C)C)cc3)n2)c1`, the Activity in [1] and in experiment [2] was 0% throughout.

On to `Cc1cccc(/C=N/Nc2cc(N3CCOCC3)nc(OCCNC(=O)CCCCCCCCCC(=O)N[C@H](C(=O)N3C[C@H](O)C[C@H]3C(=O)NCc3ccc(-c4scnc4C)cc3)C(C)(C)C)n2)c1`, for which the Activity in experiment [1] is 32%; in [2] it was 72%.

On to `Cc1cccc(/C=N/Nc2cc(N3CCOCC3)nc(OCCc3ccc(NC(=O)CCCCCCC(=O)N[C@H](C(=O)N4C[C@H](O)C[C@H]4C(=O)NCc4ccc(-c5scnc5C)cc4)C(C)(C)C)cc3)n2)c1`, for which the Activity in [1] was 19%; in experiment [2] it was 26%.

Consider `Cc1cccc(/C=N/Nc2cc(N3CCOCC3)nc(OCCc3ccc(NC(=O)CCCCCCCCCCC(=O)N[C@H](C(=O)N4C[C@H](O)C[C@H]4C(=O)NCc4ccc(-c5scnc5C)cc4)C(C)(C)C)cc3)n2)c1`, for which the Activity is 3% in [1] and 48% in experiment [2].

For the molecule `Cc1cccc(/C=N/Nc2cc(N3CCOCC3)nc(OCCc3ccc(NC(=O)CCCCC(=O)N[C@H](C(=O)N4C[C@@H](O)C[C@H]4C(=O)NCc4ccc(-c5scnc5C)cc4)C(C)(C)C)cc3)n2)c1`, the inhibition result in experiment [3] was “inactive”. In experiment [8], the IC50 was above 3000 nM. The outcome in experiment [9] was inactive. Besides, the Activity in [1] and in experiment [2] was 0% throughout. The outcome in experiment [7] was Active.

Regarding `Cc1cccc(/C=N/Nc2cc(N3CCOCC3)nc(OCCc3ccc(NC(=O)CCC(=O)N[C@H](C(=O)N4C[C@H](O)C[C@H]4C(=O)NCc4ccc(-c5scnc5C)cc4)C(C)(C)C)cc3)n2)c1`, the figures for the Activity in experiment [1] and in experiment [2] were 8% and 0%, respectively.

Regarding `Cc1cccc(/C=N/Nc2cc(N3CCOCC3)nc(OCCc3ccc(NC(=O)CCCCCCCC(=O)N[C@H](C(=O)N4C[C@H](O)C[C@H]4C(=O)NCc4ccc(-c5scnc5C)cc4)C(C)(C)C)cc3)n2)c1`, the Activity in experiment [1] was 92%; in experiment [2], 84%.

Turning to `Cc1cccc(/C=N/Nc2cc(N3CCOCC3)nc(OCCNC(=O)CCCCCC(=O)N[C@H](C(=O)N3C[C@H](O)C[C@H]3C(=O)NCc3ccc(-c4scnc4C)cc3)C(C)(C)C)n2)c1`, the figures for the Activity in experiment [1] and in experiment [2] were 0% and 3%, respectively.

For the molecule `Cc1cccc(/C=N/Nc2cc(N3CCOCC3)nc(OCCNC(=O)CCCC(=O)N[C@H](C(=O)N3C[C@H](O)C[C@H]3C(=O)NCc3ccc(-c4scnc4C)cc3)C(C)(C)C)n2)c1`, the Activity in [1] and in [2] was 0% throughout.

In the case of `Cc1cccc(/C=N/Nc2cc(N3CCOCC3)nc(OCCNC(=O)CCCCCCC(=O)N[C@H](C(=O)N3C[C@H](O)C[C@H]3C(=O)NCc3ccc(-c4scnc4C)cc3)C(C)(C)C)n2)c1`, the Activity in experiment [1] turned out to be 51%; in experiment [2] it was 0%.
